Source: ChEMBL document CHEMBL3351568, “2-Aminobenzoxazole ligands of the hepatitis C virus internal ribosome entry site” (Bioorg Med Chem Lett, 2014)

These compounds were tested against Internal ribosome entry site (IRES) (assay: Binding affinity to HCV cyanine dye-labeled IRES subdomain 2a RNA by FRET assay in presence of tRNA).
Parameters: species or system Hepacivirus hominis
Outline: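 IRES subdomain IIa RNA target binding by FRET, following a previously described method. Compounds were titrated in triplicate experiments, and the data were averaged. EC50 came from fitting a single-site binding dose-response curve to the averaged data.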
In the case of `CN(C)CCCNc1nc2cc(N)ccc2o1`, the EC50 is reported as 52 µM. Compound `CN(C)CCCNc1nc2cccc(N)c2o1` has an EC50 of 31 µM. In the case of `Nc1nc2ccc(Nc3ccccc3)cc2o1`, the EC50 is reported as 90 µM. Work on `Nc1ccc2nc(NCCCN3CCOCC3)oc2c1` yielded an EC50 of 43 µM. `CN(C)CCCNc1nc2ccc(N)cc2o1` was tested, and the EC50 was 120 µM. For `CN(C)CCCNc1ccc2nc(NCCCN(C)C)oc2c1`, the EC50 was 63 µM. For `CN(C)CCCNc1nc2ccccc2o1`, the EC50 was 110 µM. `Nc1ccc2nc(NCCCN3CCCCC3)oc2c1` was tested, and the EC50 was 47 µM. `CN(CCC(=O)N(C)C)Cc1cccc2nc(N)oc12` was tested, and the EC50 was 600 µM. In the case of `Nc1ccc2nc(NCCN3CCCCC3)oc2c1`, the EC50 is reported as 88 µM. `CN(C)CCNc1nc2ccc(N)cc2o1` gave an EC50 of 500 µM. Work on `CN(C)CCCNc1ccc2nc(N)oc2c1` yielded an EC50 of 25 µM. Compound `CN(C)CCN(C)Cc1cccc2nc(N)oc12` has an EC50 of 190 µM. `Nc1nc2ccc(NCc3ccccc3)cc2o1` was tested, and the EC50 was 27 µM.
